Experimental findings from ChEMBL document CHEMBL4351002, “Design, synthesis and antitumor study of a series of N-Cyclic sulfamoylaminoethyl substituted 1,2,5-oxadiazol-3-amines as new indoleamine 2, 3-dioxygenase 1 (IDO1) inhibitors” (Eur J Med Chem, 2019) are described below.

The nature of data set [1]: AUClast in Sprague-Dawley rat at 1 mg/kg, iv measured at 0.05 to 24 hrs by HPLC coupled LC-MS/MS analysis. It is filed as ADME, organism-based. Set-up: dose 1 mg/kg, route intravenous, time 0 - last. As to conditions: in vivo. In short, it runs like this:
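Male SD rats, n = 3, given 1 mg/kg intravenously. Blood was drawn at 0.05, 0.25, 0.75, 2, 4, 8 and 24 h and kept on wet ice. Serum was separated by centrifugation, stored frozen at -20 °C and quantified by LC-MS/MS. Values are the average of three runs.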

In data set [2] the test system is CT26. Briefly: Antitumour activity against mouse CT26 cells allografted in Balb/c mouse assessed as survival time at 100 mg/kg, po bid for 22 days starting 8 days post inoculation measured thrice per week (reference value: 20.5 days). It is filed as functional.
The subject of data set [3] is CT26. Put plainly: Antitumour activity against mouse CT26 cells allografted in Balb/c mouse assessed as median survival time at 100 mg/kg, po bid for 22 days starting 8 days post inoculation measured thrice per week (reference value: 20 days). It is filed as functional.
Data set [4] in a line: Toxicity in Balb/c mouse allografted with mouse CT26 cells assessed as change in body weight at 100 mg/kg, po bid for 14 days starting 8 days post inoculation measured thrice per week in presence of mouse PD-1 antibody at 10 mg/kg, ip biw for 2 weeks. As to conditions: in vivo.
Data set [5] concerns CT26. Briefly: Antitumour activity against mouse CT26 cells allografted in Balb/c mouse assessed as T/C at 100 mg/kg, po bid for 14 days starting 8 days post inoculation in presence of mouse PD-1 antibody at 10 mg/kg, ip biw for 2 weeks measured thrice per week relative to control.
The subject of data set [6] is CT26. Put plainly: Antitumour activity against mouse CT26 cells allografted in Balb/c mouse assessed as tumour growth inhibition at 100 mg/kg, po bid for 14 days starting 8 days post inoculation in presence of mouse PD-1 antibody at 10 mg/kg, ip biw for 2 weeks measured thrice per week (reference value: 37%).
The subject of data set [7] is CT26. Briefly: Antitumour activity against mouse CT26 cells allografted in Balb/c mouse assessed as increase in life span at 100 mg/kg, po bid for 29 days starting 8 days post inoculation in presence of mouse PD-1 antibody at 10 mg/kg, ip biw for 4 weeks measured thrice per week relative to control (reference value: 20%).

In general, AUC(0-t) refers to the area under the concentration-time curve up to a stated or last time point. A lower AUC(0-t) goes with less exposure. In general, T/C refers to the ratio of treated to control. As a reminder, the TGI is how far tumour growth fell short of that in controls. Usually ILS stands for how much longer treated animals lived than controls. In data set [1], `O=S1(=O)NCCN1CCNc1nonc1/C(=N/O)Nc1ccc(F)c(Br)c1` displayed an AUC(0-t) of 406 ng·h/mL. In addition, the Survival with CT26 [2] was 20.25 days. Further, the MST in the data set on CT26 [3] is 20 days. In addition, in data set [4], the Activity result is listed as “Non-Toxic”. The T/C with CT26 [5] came out at 54.1%. In the data set on CT26 [6], the TGI was 47.4%. Also, in the data set on CT26 [7], the ILS is on record as greater than 30%.
